Measurements as given in ChEMBL document CHEMBL3576866, “Discovery of a Cyclic Boronic Acid β-Lactamase Inhibitor (RPX7009) with Utility vs Class A Serine Carbapenemases” (J Med Chem, 2015).
Converted amounts (≈) assume the structure as drawn. One block for each molecule: values may come before it. The source made the active and inactive calls. The calls are words filed in the database; no cut-off is given here.

Tests used:
[1] = test system: Klebsiella pneumoniae; experiment: Antibacterial activity against Klebsiella pneumoniae KP1082 expressing KPC2/SHV-1 by broth microdilution method; assay type: functional
[2] = test system: Klebsiella pneumoniae; experiment: Antibacterial activity against Klebsiella pneumoniae KP1087 expressing KPC2/CTX-M-15/SHV-11/TEM-1 by broth microdilution method; assay type: functional
[3] = test system: Klebsiella pneumoniae; experiment: Antibacterial activity against Klebsiella pneumoniae KP1083 expressing KPC3/SHV-1/TEM-1 by broth microdilution method; assay type: functional
[4] = test system: Klebsiella pneumoniae; experiment: Antibacterial activity against Klebsiella pneumoniae KP1084 expressing KPC3/SHV-11/TEM-1 by broth microdilution method; assay type: functional
[5] = test system: Klebsiella pneumoniae; experiment: Antibacterial activity against Klebsiella pneumoniae KP1088 expressing KPC3/SHV-11/TEM-1 by broth microdilution method; assay type: functional
[6] = test system: Enterobacter cloacae; experiment: Antibacterial activity against Enterobacter cloacae ECL1058 expressing KPC3/SHV-11/TEM-1 by broth microdilution method; assay type: functional
[7] = test system: Klebsiella oxytoca; experiment: Antibacterial activity against Klebsiella oxytoca KX1019 expressing KPC2/OXA2 by broth microdilution method; assay type: functional
[8] = test system: Klebsiella oxytoca; experiment: Antibacterial activity against Klebsiella oxytoca KX1017 expressing KPC2/OXA2/SHV30 by broth microdilution method; assay type: functional
[9] = test system: Klebsiella pneumoniae; experiment: Antibacterial activity against Klebsiella pneumoniae KP1004 expressing KPC2/TEM1/SHV11 by broth microdilution method; assay type: functional
[10] = test system: Klebsiella pneumoniae; experiment: Antibacterial activity against Klebsiella pneumoniae KP1008 expressing KPC2 by broth microdilution method; assay type: functional
[11] = test system: Escherichia coli; experiment: microbe, parasite or virus in culture; conditions: EC1007
[12] = test system: Escherichia coli; experiment: microbe, parasite or virus in culture; conditions: EC1008
[13] = test system: Klebsiella pneumoniae; experiment: microbe, parasite or virus in culture; conditions: KP1005
[14] = test system: Klebsiella pneumoniae; experiment: microbe, parasite or virus in culture; conditions: KP1009
[15] = test system: Klebsiella pneumoniae; experiment: microbe, parasite or virus in culture; conditions: KP1011
[16] = test system: Klebsiella pneumoniae; experiment: microbe, parasite or virus in culture; conditions: KP1010
[17] = test system: Escherichia coli; experiment: microbe, parasite or virus in culture; conditions: EC1009
[18] = test system: Escherichia coli; experiment: microbe, parasite or virus in culture; conditions: EC1011
[19] = test system: Klebsiella oxytoca; experiment: microbe, parasite or virus in culture; conditions: KX1001
[20] = test system: Klebsiella aerogenes; experiment: microbe, parasite or virus in culture; conditions: EA1028
[21] = Competitive inhibition of Escherichia coli RTEM-1
[22] = Inhibition of Escherichia coli MV1183 TEM-1 using nitrocefin as substrate preincubated for 10 mins followed by substrate addition measured for 500 secs
[23] = target: Beta-lactamase (Klebsiella pneumoniae) (UniProt Q93LQ9); experiment: Inhibition of Klebsiella pneumoniae KP1004 KPC 2 carbapenemase assessed as minimum concentration required to reduce biapenem MIC from […] ug/ml to 1 ug/mL by broth microdilution method
[24] = test system: Klebsiella pneumoniae; experiment: Antibacterial activity against Klebsiella pneumoniae KP1004 by broth microdilution method; assay type: functional, organism-based
[25] = test system: Klebsiella pneumoniae; experiment: Antibacterial activity against Klebsiella pneumoniae KP1074 in Swiss webster neutropenic mouse lung infection model assessed as change in log10 CFU in lung at 50 mg/kg, ip administered every 2 hrs starting at 2 hrs postinfection measured after 24 hrs relative to control; assay type: functional
Summary of the method: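 Swiss Webster mice made neutropenic with cyclophosphamide and infected intratracheally under isoflurane with KP1074. […] Lungs harvested 24 h after the start of treatment, homogenized and plated for CFU.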

[26] = Inhibition of Escherichia coli recombinant KPC-2 assessed as substrate nitrocefin degradation preincubated for 10 mins followed by substrate addition measured every 10 secs for 10 mins by spectrophotometric analysis
Summary of the method: (§1)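 β-Lactamases purified from overexpressing recombinant E. coli. Enzyme preincubated with inhibitor at varying concentrations for 10 min at room temperature in 50 mM Na phosphate pH 7.0, 0.1 mg/mL BSA. Then 50 μM nitrocefin (final) added and cleavage read at 490 nm every 10 s for 10 min. Ki derived by the Waley method.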

[27] = Inhibition of Escherichia coli recombinant CTX-M-15 assessed as substrate nitrocefin degradation preincubated for 10 mins followed by substrate addition measured every 10 secs for 10 mins by spectrophotometric analysis; summary of the method: as §1
[28] = Inhibition of Escherichia coli recombinant SHV-12 assessed as substrate nitrocefin degradation preincubated for 10 mins followed by substrate addition measured every 10 secs for 10 mins by spectrophotometric analysis; summary of the method: as §1
[29] = Inhibition of Escherichia coli recombinant TEM-10 assessed as substrate nitrocefin degradation preincubated for 10 mins followed by substrate addition measured every 10 secs for 10 mins by spectrophotometric analysis; summary of the method: as §1
[30] = Inhibition of Escherichia coli recombinant P99 assessed as substrate nitrocefin degradation preincubated for 10 mins followed by substrate addition measured every 10 secs for 10 mins by spectrophotometric analysis; summary of the method: as §1
[31] = Inhibition of Escherichia coli recombinant CMY-2 assessed as substrate nitrocefin degradation preincubated for 10 mins followed by substrate addition measured every 10 secs for 10 mins by spectrophotometric analysis; summary of the method: as §1
[32] = test system: Klebsiella pneumoniae; experiment: Antibacterial activity against Klebsiella pneumoniae KP1074 in Swiss webster neutropenic mouse lung infection model assessed as change in log10 CFU in lung at 100 mg/kg, ip administered every 2 hrs starting at 2 hrs postinfection measured after 24 hrs relative to control; assay type: functional
Summary of the method: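 Neutropenic (cyclophosphamide) Swiss Webster mice infected intratracheally under isoflurane anesthesia with K. pneumoniae KP1074. […] Lungs removed 24 h after start of treatment, homogenized and plated for bacterial counts (CFU).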

Beta-lactamase (Klebsiella pneumoniae), sequence (Q93LQ9 as listed by the source): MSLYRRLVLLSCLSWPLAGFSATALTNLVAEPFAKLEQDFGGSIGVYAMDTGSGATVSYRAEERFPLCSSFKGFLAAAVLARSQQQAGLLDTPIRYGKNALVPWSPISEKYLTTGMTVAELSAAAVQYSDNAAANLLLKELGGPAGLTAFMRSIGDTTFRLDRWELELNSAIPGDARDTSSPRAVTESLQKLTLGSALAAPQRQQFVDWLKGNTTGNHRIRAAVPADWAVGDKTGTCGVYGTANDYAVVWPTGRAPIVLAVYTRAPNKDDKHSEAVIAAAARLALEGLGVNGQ

- MEC [23]: 0.3 µg/mL
Compound: N[C@H](C(=O)N[C@H]1CC[C@@H](CC(=O)O)OB1O)c1ccccc1
- Activity [24]: inactive

- MEC [23]: 0.61 µg/mL
Compound: O=C(O)C[C@@H]1CC[C@H](NC(=O)C(O)c2ccccc2)B(O)O1 (stereo partly drawn)
- Activity [24]: inactive

- MEC [23]: 0.3 µg/mL
Compound: O=C(O)C[C@@H]1CC[C@H](NC(=O)CCc2ccccc2)B(O)O1
- Activity [24]: inactive

- MEC [23]: 1.25 µg/mL
Compound: O=C(O)C[C@@H]1CC[C@H](NC(=O)Cc2cccc(O)c2)B(O)O1
- Activity [24]: inactive

- MEC [23]: 0.15 µg/mL
Compound: O=C(O)C[C@@H]1CC[C@H](NC(=O)Cc2ccccc2)B(O)O1
- Activity [24]: inactive

- MEC [23]: 0.16 µg/mL
Compound: O=C(O)C[C@@H]1CC[C@H](NC(=O)Cc2ccccc2O)B(O)O1
- Activity [24]: inactive

- MEC [23]: 0.15 µg/mL
Compound: O=C(O)C[C@@H]1CC[C@H](NC(=O)Cc2ccccn2)B(O)O1
- Activity [24]: inactive

- MEC [23]: 0.3 µg/mL
Compound: O=C(O)C[C@@H]1CC[C@H](NC(=O)c2ccccc2)B(O)O1
- Activity [24]: inactive

The remaining lines, values behind:

Compound: C[C@@H](O)[C@H]1C(=O)N2C(C(=O)O)=C(S[C@@H]3CN[C@H](C(=O)Nc4cccc(C(=O)O)c4)C3)[C@H](C)[C@H]12
- MIC [1]: 4 µg/mL (≈ 8.41 µM)
- MIC [2]: > 64 µg/mL
- MIC [3]: 32 µg/mL (≈ 67.3 µM)
- MIC [4]: > 64 µg/mL
- MIC [5]: 16 µg/mL (≈ 33.6 µM)
- MIC [6]: 32 µg/mL (≈ 67.3 µM)
- MIC [7]: 16 µg/mL (≈ 33.6 µM)
- MIC [8]: 16 µg/mL (≈ 33.6 µM)
- MIC [9]: 32 µg/mL (≈ 67.3 µM)
- MIC [10]: 8 µg/mL (≈ 16.8 µM)
- MIC [11]: 8 µg/mL (≈ 16.8 µM)

Compound: CO/N=C(\C(=O)N[C@@H]1C(=O)N2C(C(=O)[O-])=C(C[N+]3(C)CCCC3)CS[C@H]12)c1csc(N)n1
- MIC [12]: > 64 µg/mL
- MIC [13]: 64 µg/mL (≈ 133 µM)
- MIC [14]: > 64 µg/mL
- MIC [15]: 64 µg/mL (≈ 133 µM)
- MIC [16]: 2 µg/mL (≈ 4.16 µM)
- MIC [17]: 8 µg/mL (≈ 16.6 µM)
- MIC [18]: 8 µg/mL (≈ 16.6 µM)
- MIC [19]: 4 µg/mL (≈ 8.32 µM)
- MIC [20]: > 64 µg/mL

Compound: CC(=O)NC(Cc1cccc(C(=O)O)c1)B(O)O (stereo not drawn)
- Ki [21]: 0.11 µM

Compound: O=C(Cc1ccccc1)NC(Cc1cccc(C(=O)O)c1)B(O)O (stereo not drawn)
- Ki [22]: 0.006 µM

Compound: CC(=O)NC(Cc1cccc(C(=O)O)c1O)B(O)O (stereo not drawn)
- Ki [22]: 0.013 µM

Compound: CC(=O)N[C@H]1CC[C@@H](CC(=O)O)OB1O
- MEC [23]: 0.3 µg/mL
- Activity [24]: inactive

Compound: NCCSCC(=O)N[C@H]1CC[C@@H](CC(=O)O)OB1O
- MEC [23]: 0.3 µg/mL
- Activity [24]: inactive

Compound: Nc1cc(CC(=O)N[C@H]2CC[C@@H](CC(=O)O)OB2O)ccn1
- MEC [23]: 0.04 µg/mL
- Activity [24]: inactive

Compound: Nc1nc(CC(=O)N[C@H]2CC[C@@H](CC(=O)O)OB2O)cs1
- MEC [23]: 0.61 µg/mL
- Activity [24]: inactive

Compound: O=C(O)C[C@@H]1CC[C@H](NC(=O)C2CC2)B(O)O1
- MEC [23]: 0.15 µg/mL
- Activity [24]: inactive

Compound: O=C(O)C[C@@H]1CC[C@H](NC(=O)C[C@H]2CCCCN2)B(O)O1
- MEC [23]: 0.15 µg/mL
- Activity [24]: inactive

Compound: O=C(O)C[C@@H]1CC[C@H](NC(=O)Cc2cccnc2)B(O)O1
- MEC [23]: 0.15 µg/mL
- Activity [24]: inactive

Compound: O=C(O)C[C@@H]1CC[C@H](NC(=O)Cc2ccncc2)B(O)O1
- MEC [23]: 0.15 µg/mL
- Activity [24]: inactive

Compound: CO/N=C(\C(=O)N[C@H]1CC[C@@H](CC(=O)O)OB1O)c1csc(N)n1 (stereo in doubt)
- MEC [23]: 1.25 µg/mL
- Activity [24]: inactive

Compound: C[C@@H](O)[C@H]1C(=O)N2C(C(=O)[O-])=C(SC3Cn4cnc[n+]4C3)[C@H](C)[C@H]12 (stereo partly drawn) [BIAPENEM]
- MIC [1]: 4 µg/mL (≈ 11.4 µM)
- MIC [2]: 16 µg/mL (≈ 45.7 µM)
- MIC [3]: 16 µg/mL (≈ 45.7 µM)
- MIC [4]: 64 µg/mL (≈ 183 µM)
- MIC [5]: 32 µg/mL (≈ 91.3 µM)
- deltalog10CFU [25]: 0.88
- MIC [6]: 8 µg/mL (≈ 22.8 µM)
- MIC [7]: 8 µg/mL (≈ 22.8 µM)
- MIC [8]: 4 µg/mL (≈ 11.4 µM)
- MIC [9]: 8 µg/mL (≈ 22.8 µM)
- MIC [10]: 8 µg/mL (≈ 22.8 µM)
- MIC [11]: 8 µg/mL (≈ 22.8 µM)

Compound: O=C(O)[C@H]1/C(=C/CO)O[C@@H]2CC(=O)N21 [CLAVULANIC ACID]
- Ki [26]: 41.2 µM
- Ki [27]: 0.027 µM
- Ki [28]: ≤ 0.039 µM
- Ki [29]: 0.02 µM
- Ki [30]: 1110 µM
- Ki [31]: 845 µM

Compound: C[C@@H](O)[C@H]1C(=O)N2C(C(=O)O)=C(SCCNC=N)C[C@H]12 [IMIPENEM ANHYDROUS]
- MIC [1]: 4 µg/mL (≈ 13.4 µM)
- MIC [2]: 16 µg/mL (≈ 53.4 µM)
- MIC [3]: 16 µg/mL (≈ 53.4 µM)
- MIC [4]: 64 µg/mL (≈ 214 µM)
- MIC [5]: 32 µg/mL (≈ 107 µM)
- MIC [6]: 8 µg/mL (≈ 26.7 µM)
- MIC [7]: 4 µg/mL (≈ 13.4 µM)
- MIC [8]: 8 µg/mL (≈ 26.7 µM)
- MIC [9]: 8 µg/mL (≈ 26.7 µM)
- MIC [10]: 4 µg/mL (≈ 13.4 µM)
- MIC [11]: 8 µg/mL (≈ 26.7 µM)

Compound: C[C@@H](O)[C@H]1C(=O)N2C(C(=O)O)=C(S[C@@H]3CN[C@H](C(=O)N(C)C)C3)[C@H](C)[C@H]12 [MEROPENEM]
- MIC [1]: 4 µg/mL (≈ 10.4 µM)
- MIC [2]: 64 µg/mL (≈ 167 µM)
- MIC [4]: > 64 µg/mL
- MIC [5]: 8 µg/mL (≈ 20.9 µM)
- deltalog10CFU [32]: 1.41
- MIC [6]: 8 µg/mL (≈ 20.9 µM)
- MIC [7]: 4 µg/mL (≈ 10.4 µM)
- MIC [8]: 4 µg/mL (≈ 10.4 µM)
- MIC [9]: 8 µg/mL (≈ 20.9 µM)
- MIC [10]: 4 µg/mL (≈ 10.4 µM)
- MIC [11]: 4 µg/mL (≈ 10.4 µM)

Compound: C[C@]1(Cn2ccnn2)[C@H](C(=O)O)N2C(=O)C[C@H]2S1(=O)=O [TAZOBACTAM]
- Ki [26]: 1.6 µM
- Ki [27]: 0.001 µM
- Ki [28]: 0.0004 µM
- Ki [29]: 0.005 µM
- Ki [30]: 1.1 µM
- Ki [31]: 0.71 µM
